This passage reports MIC, inhibition and Activity results from ChEMBL document CHEMBL1157799, “Creating an antibacterial with in vivo efficacy: synthesis and characterization of potent inhibitors of the bacterial cell division protein FtsZ with improved pharmaceutical properties” (J Med Chem, 2010).

Experiment [1] concerns Staphylococcus aureus. The experiment in a line: Antibacterial activity against Staphylococcus aureus ATCC 29213 by broth microdilution assay in presence of 2% bovine serum albumin. The experiment is classed as functional. In a few lines: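 Broth microdilution MIC per CLSI recommendations, with 2% w/v bovine serum albumin added to the assay medium to track the effect of protein on antibacterial activity.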

The subject of experiment [2] is Staphylococcus aureus. The experiment is described as follows: Antibacterial activity against Staphylococcus aureus ATCC 29213 by broth microdilution assay. Type of experiment: functional. In outline:
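Broth microdilution MIC per CLSI recommendations; reproducibility within one 2-fold dilution of the end point.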
In general terms: Broth dilution looks for growth in wells or tubes with falling amounts of substance.

Experiment [3] deals with T1, Cell division protein FtsZ (Staphylococcus aureus) (UniProt P0A031).
T1 sequence (whole entry): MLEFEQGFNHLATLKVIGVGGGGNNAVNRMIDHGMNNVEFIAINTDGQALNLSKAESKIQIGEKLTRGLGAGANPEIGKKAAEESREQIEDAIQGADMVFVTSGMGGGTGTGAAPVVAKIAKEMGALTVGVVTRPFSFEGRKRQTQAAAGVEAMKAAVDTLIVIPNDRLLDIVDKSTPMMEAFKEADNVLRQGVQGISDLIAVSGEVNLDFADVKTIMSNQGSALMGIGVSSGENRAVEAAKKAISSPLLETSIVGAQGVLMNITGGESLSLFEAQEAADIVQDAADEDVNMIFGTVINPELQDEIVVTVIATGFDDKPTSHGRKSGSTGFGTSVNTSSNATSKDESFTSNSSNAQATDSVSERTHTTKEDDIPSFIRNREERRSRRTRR
The experiment in a line: Inhibition of Staphylococcus aureus ATCC 29213 FtsZ assessed as lowest drug level required for ballooning of cells by light microscopy. In a few lines:
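Cocci examined by light microscopy for morphology. Value is the lowest concentration at which ballooning appears; WT is recorded when morphology is unchanged.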

The target of experiment [4] is T1, Cell division protein FtsZ (Staphylococcus aureus). The experiment is described as follows: Inhibition of Staphylococcus aureus ATCC 29213 FtsZ assessed as appearance of enlarged cells at 2048 to 4096 ug/mL by light microscopy.

Values after ≈ are worked out from the molar mass of the structure shown. Active and inactive are the calls of the source. The rule behind the calls is not given here.

In the case of `NC(=O)c1c(F)ccc(OCCn2cccn2)c1F`, the MIC was found to be 256 µg/mL in experiment [1] and 256 µg/mL (≈ 958 µM) in experiment [2].
For the compound `NC(=O)c1c(F)ccc(OCc2nc3ccccc3o2)c1F`, the MIC came out at 256 µg/mL (≈ 841 µM) in experiment [3] and 128 µg/mL (≈ 421 µM) in experiment [2].
`COc1cccc(C(N)=O)c1`: the MIC in experiment [1] was 4100 µg/mL; in experiment [2] it was 2050 µg/mL (≈ 13500 µM). Moreover, the inhibition entry in experiment [4] is “Active”.
In turn, `NC(=O)c1c(F)ccc(OCc2nc3cccc(-c4ccccc4)c3s2)c1F` came in with an MIC in experiment [2] of over 256 µg/mL.
With `NC(=O)c1c(F)ccc(OCc2ccc3ccccc3n2)c1F`, the MIC in experiment [1] was 32 µg/mL; in experiment [3], 16 µg/mL (≈ 50.9 µM).
Regarding `NC(=O)c1c(F)ccc(OCc2nc3cccc(Cl)c3s2)c1F`, in experiment [3], the Activity was 8 µg/mL. Besides, the MIC in experiment [2] came to 4 µg/mL (≈ 11.3 µM).
In turn, `NC(=O)c1c(F)ccc(OCc2nc3c(-c4ccccc4)cccc3s2)c1F` gave an MIC in experiment [2] of over 256 µg/mL.
Take `NC(=O)c1c(F)ccc(Oc2nc3ccccc3s2)c1F`: the MIC in experiment [1] and in experiment [2] was over 256 µg/mL each time.
`Cc1ccc2nc(COc3ccc(F)c(C(N)=O)c3F)sc2c1` had an MIC in experiment [2] of 8 µg/mL (≈ 23.9 µM).
Regarding `Cc1cccc2sc(COc3ccc(F)c(C(N)=O)c3F)nc12`, in experiment [3], the Activity worked out at 2050 µg/mL. Besides, the MIC in experiment [2] amounted to 16 µg/mL (≈ 47.9 µM).
In experiment [2], `NC(=O)c1c(F)ccc(OCc2nc3ccc(-c4ccccc4)cc3s2)c1F` gave an MIC of over 256 µg/mL.
Take `NC(=O)c1c(F)ccc(OCc2nc3ccc(Cl)cc3s2)c1F`: the Activity in experiment [3] was 8 µg/mL. Also, in experiment [2], the MIC is 4 µg/mL (≈ 11.3 µM).
Consider `Cc1csc(COc2ccc(F)c(C(N)=O)c2F)c1`, for which the MIC in experiment [1] is 128 µg/mL; in experiment [3], 32 µg/mL (≈ 113 µM).
As for `NC(=O)c1c(F)ccc(OCc2nc3cc(-c4ncno4)ccc3s2)c1F`, the Activity in experiment [3] is 0.5 µg/mL. For the same compound, the MIC in experiment [2] amounted to 0.5 µg/mL (≈ 1.29 µM).
Regarding `COc1cccc2sc(COc3ccc(F)c(C(N)=O)c3F)nc12`, the Activity in experiment [3] came out at 64 µg/mL. For the same compound, in experiment [2], the MIC amounted to 16 µg/mL (≈ 45.7 µM).
In experiment [2], `NC(=O)c1c(F)ccc(OCc2nc3cc(C(=O)O)ccc3s2)c1F` came in with an MIC of over 64 µg/mL.
In the case of `COc1cc2nc(COc3ccc(F)c(C(N)=O)c3F)sc2nc1Cl`, the MIC in experiment [1] was over 64 µg/mL; in experiment [2] it was 16 µg/mL (≈ 41.5 µM).
Consider `Cc1cnc(COc2ccc(F)c(C(N)=O)c2F)s1`, for which the MIC in experiment [1] came to 256 µg/mL; in experiment [2], 256 µg/mL (≈ 900 µM).
`COc1ccc2sc(COc3ccc(F)c(C(N)=O)c3F)nc2c1`: in experiment [3], the Activity was 2 µg/mL.
`CCCCCCOc1ccc(F)c(C(N)=O)c1F`: the MIC in experiment [1] came out at 32 µg/mL; in experiment [3], 8 µg/mL (≈ 31.1 µM).
